# Laboratory results taken from ChEMBL document CHEMBL2440089, “CoMFA studies and in vitro evaluation of some 3-substituted benzylthio quinolinium salts as anticryptococcal agents” (Bioorg Med Chem, 2013).
# Tests used:
# Vero [1] = assay: Cytotoxicity against african green monkey Vero cells after 48 hrs by Neutral Red dye assay; type: cell-based; conditions: chlorocebus sabaeus
# How it was run: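 Kidney […] (VERO) cells were seeded at 25,000 cells/well and incubated for 24 h, then exposed to samples for 48 h. Viable cells were counted by Neutral Red dye uptake. IC50 was taken from growth-inhibition versus concentration curves. Doxorubicin served as the positive control and DMSO as the vehicle control.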
# Cryptococcus neoformans = assay: Antifungal activity against Cryptococcus neoformans ATCC 90113 by CLSI method; type: functional, organism-based
# How it was run: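 Test samples in DMSO were serially diluted in saline and run in duplicate in Sabouraud dextrose broth, with final concentrations starting at 20 μg/mL. Absorbance at 530 nm was read before and after incubation. Each plate carried growth, solvent and media-blank controls, with amphotericin B as the drug control. IC50 (50% inhibition relative to controls) was obtained by curve fitting.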
# Vero [2] = assay: Cytotoxicity against african green monkey Vero cells at 10 ug/ml after 48 hrs by Neutral Red dye assay; type: cell-based; conditions: chlorocebus sabaeus
SMILES,Activity (Vero [1]) [µM],IC50 (Cryptococcus neoformans; read-out: IC50) [µM],IC50 (Cryptococcus neoformans; read-out: pIC50 (converted)) [µM],Activity (Vero [2])
[I-].c1ccc(Sc2cc3ccccc3[n+](CCCCCC3CCCCC3)c2)cc1,8.89,–,–,–
Fc1cccc(Sc2cc3ccccc3[n+](CCCCCC3CCCCC3)c2)c1.[I-],1.23,13.2,13.2,–
COc1cccc(Sc2cc3ccccc3[n+](CCCCCC3CCCCC3)c2)c1.[I-],8.22,18.5,18.5,–
Cc1ccccc1Sc1cc2ccccc2[n+](CCCCCC2CCCCC2)c1.[I-],7.53,–,–,–
Cc1cccc(Sc2cc3ccccc3[n+](CCCCCC3CCCCC3)c2)c1.[I-],6.96,–,–,–
Cc1ccc(Sc2cc3ccccc3[n+](CCCCCC3CCCCC3)c2)cc1.[I-],5.27,–,–,–
Oc1ccccc1Sc1cc2ccccc2[n+](CCCCCC2CCCCC2)c1.[I-],17.4,–,–,–
Oc1cccc(Sc2cc3ccccc3[n+](CCCCCC3CCCCC3)c2)c1.[I-],–,2.34,2.34,Non-toxic
Oc1ccc(Sc2cc3ccccc3[n+](CCCCCC3CCCCC3)c2)cc1.[I-],–,–,–,Non-toxic
FC(F)(F)c1ccccc1Sc1cc2ccccc2[n+](CCCCCC2CCCCC2)c1.[I-],–,3.74,3.74,Non-toxic
FC(F)(F)c1cccc(Sc2cc3ccccc3[n+](CCCCCC3CCCCC3)c2)c1.[I-],–,–,–,Non-toxic
FC(F)(F)c1ccc(Sc2cc3ccccc3[n+](CCCCCC3CCCCC3)c2)cc1.[I-],–,–,–,Non-toxic
COc1ccc(Sc2cc3ccccc3[n+](CCCCCC3CCCCC3)c2)cc1.[I-],7.67,0.731,0.731,–
[I-].c1ccc(CSc2cc3ccccc3[n+](CCCCCC3CCCCC3)c2)cc1,–,0.301,0.301,Non-toxic
Clc1ccccc1CSc1cc2ccccc2[n+](CCCCCC2CCCCC2)c1.[I-],–,1.35,1.35,Non-toxic
Clc1ccc(CSc2cc3ccccc3[n+](CCCCCC3CCCCC3)c2)cc1.[I-],2.3,0.088,0.0883,–
Cc1cccc(CSc2cc3ccccc3[n+](CCCCCC3CCCCC3)c2)c1.[I-],4.95,0.769,0.769,–
Cc1ccc(CSc2cc3ccccc3[n+](CCCCCC3CCCCC3)c2)cc1.[I-],6.78,0.458,0.458,–
FC(F)(F)c1ccc(CSc2cc3ccccc3[n+](CCCCCC3CCCCC3)c2)cc1.[I-],7.94,0.416,0.417,–

SMILES,Activity (Vero [1]) [µM],IC50 (Cryptococcus neoformans; read-out: IC50) [µM],IC50 (Cryptococcus neoformans; read-out: pIC50 (converted)) [µM],Activity (Vero [2])
[I-].[O-][S+](c1ccc(F)cc1)c1cc2ccccc2[n+](CCCCCc2ccccc2)c1 (stereo not given),–,27.5,27.5,Non-toxic
[I-].[O-][S+](c1cccc(C(F)(F)F)c1)c1cc2ccccc2[n+](CCCCCc2ccccc2)c1 (stereo not given),–,10.9,10.9,Non-toxic
[I-].[O-][S+](c1cc2ccccc2[n+](CCCCCc2ccccc2)c1)c1ccccc1C(F)(F)F (stereo not given),–,9.25,9.25,Non-toxic
[I-].[O-][S+](c1cc2ccccc2[n+](CCCCCc2ccccc2)c1)c1ccccc1Br (stereo not given),–,9.08,9.08,Non-toxic
[I-].[O-][S+](c1ccc(Br)cc1)c1cc2ccccc2[n+](CCCCCc2ccccc2)c1 (stereo not given),–,14.9,–,Non-toxic
[I-].[O-][S+](c1ccc(C(F)(F)F)cc1)c1cc2ccccc2[n+](CCCCCc2ccccc2)c1 (stereo not given),21.4,10,–,–
Oc1ccc(CSc2cc3ccccc3[n+](CCCCCC3CCCCC3)c2)cc1.[I-],–,9.04,9.04,Non-toxic
CC(C)(C)c1ccc(CSc2cc3ccccc3[n+](CCCCCC3CCCCC3)c2)cc1.[I-],–,0.883,0.883,Non-toxic
Fc1ccccc1CSc1cc2ccccc2[n+](CCCCCC2CCCCC2)c1.[I-],–,0.948,0.948,Non-toxic
Fc1cccc(CSc2cc3ccccc3[n+](CCCCCC3CCCCC3)c2)c1.[I-],–,0.711,0.711,Non-toxic
Fc1ccc(CSc2cc3ccccc3[n+](CCCCCC3CCCCC3)c2)cc1.[I-],–,0.677,0.678,Non-toxic
COc1ccccc1CSc1cc2ccccc2[n+](CCCCCC2CCCCC2)c1.[I-],–,0.623,0.624,Non-toxic
COc1cccc(CSc2cc3ccccc3[n+](CCCCCC3CCCCC3)c2)c1.[I-],–,0.606,0.607,Non-toxic
COc1ccc(CSc2cc3ccccc3[n+](CCCCCC3CCCCC3)c2)cc1.[I-],–,2.15,2.15,Non-toxic
Brc1ccccc1CSc1cc2ccccc2[n+](CCCCCC2CCCCC2)c1.[I-],–,1.13,1.13,Non-toxic
Brc1cccc(CSc2cc3ccccc3[n+](CCCCCC3CCCCC3)c2)c1.[I-],–,0.36,0.361,Non-toxic
Brc1ccc(CSc2cc3ccccc3[n+](CCCCCC3CCCCC3)c2)cc1.[I-],–,0.369,0.37,Non-toxic
C[C@@H]1[C@H](O)[C@@H](C)/C=C/C=C/C=C/C=C/C=C/C=C/C=C/[C@H](O[C@@H]2O[C@H](C)[C@@H](O)[C@H](N)[C@@H]2O)C[C@@H]2O[C@](O)(C[C@@H](O)C[C@@H](O)[C@H](O)CC[C@@H](O)C[C@@H](O)CC(=O)O[C@H]1C)C[C@H](O)[C@H]2C(=O)O [AMPHOTERICIN B],7.03,0.422,–,–
C[n+]1c2ccccc2cc2[n-]c3ccccc3c21 [CRYPTOLEPINE],8.88,43.3,43.3,–
